Source: ChEMBL document CHEMBL4400542, “Epidermal Growth Factor Receptor-Targeted Multifunctional Photosensitizers for Bladder Cancer Imaging and Photodynamic Therapy” (J Med Chem, 2019)
Active and inactive are the calls of the source. No cut-off for these calls is given here.

Assays:
UMUC3 [1] = assay: Induction of apoptosis in human UM-UC-3 cells assessed as increase in necrotic cells at 1 uM in presence of light by Annexin V/propidium iodide-stining based flow cytometry; assay type: functional, cell-based
UMUC3 [2] = assay: Induction of apoptosis in human UM-UC-3 cells assessed as increase in apoptotic cells at 1 uM in presence of light by Annexin V/propidium iodide-stining based flow cytometry; assay type: functional, cell-based
T-24 [3] = assay: Induction of apoptosis in human T24 cells assessed as increase in apoptotic cells at 100 nM in presence of light by Annexin V/propidium iodide-stining based flow cytometry; assay type: functional, cell-based
T-24 [4] = assay: Induction of apoptosis in human T24 cells assessed as increase in apoptotic cells at 1 uM in presence of light by Annexin V/propidium iodide-stining based flow cytometry; assay type: functional, cell-based
T-24 [5] = assay: Induction of apoptosis in human T24 cells assessed as increase in necrotic cells at 1 uM in presence of light by Annexin V/propidium iodide-stining based flow cytometry; assay type: functional, cell-based
UMUC3 [6] = assay: Induction of apoptosis in human UM-UC-3 cells assessed as increase in apoptotic cells at 100 nM in presence of light by Annexin V/propidium iodide-stining based flow cytometry; assay type: functional, cell-based
UMUC3 [7] = assay: Induction of apoptosis in human UM-UC-3 cells assessed as increase in necrotic cells at 100 nM in presence of light by Annexin V/propidium iodide-stining based flow cytometry; assay type: functional, cell-based
[8] = Drug uptake in human UM-UC-3 cells assessed as increase in gray value intensity at 500 nM after 48 hrs in absence of gleevec by Hoechst 33342 staining based fluorescence microscopy; assay type: ADME, cell-based; conditions: umuc3, 24 h, 0.5 µM, in the assay text read “24 hrs” for “48 hrs”
How it was run: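 Cells plated at 100k per well, grown to 80% confluency, refreshed, then incubated 24 h with PS at 500 nM with or without Gleevec 5 µM. Washed twice with PBS, Hoechst 33342 added, imaged by fluorescence microscopy; grey value normalized to cell number, triplicate groups and images.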

UMUC3 [9] = assay: Anti-tumor activity against human UM-UC-3 cells xenografted in SCID mouse assessed as tumor cure at 0.47 umol/kg, iv in presence of 135 J/cm2 light irradiation at 24 hrs post injection and measured at day 60; assay type: functional
How it was run: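 UMUC-3 cells implanted in right flank of SCID mice; at 4–5 mm tumors, PS given i.v. at 0.47 µmol/kg. Tumors exposed to 665 nm light, 135 J/cm2 at 75 mW/cm2, 24 h post-injection. Tumor regrowth monitored daily; mice euthanized at >400 mm3; tumor-free status scored at day 60.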

[10] = Induction of singlet oxygen generation in deaerated toluene at 670 nm assessed as rate of singlet decay by femtosecond transient absorption spectroscopy; assay type: functional
[11] = Drug uptake in human UM-UC-3 cells xenografted in SCID mouse at 0.47 umol/kg formulated with 2% pluronic F-127 solution and measured at 24 hrs post injection by IVIS analysis; assay type: ADME, cell-based, UMUC3; conditions: in vivo
How it was run: (§1)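 SCID mice (3/group) bearing UMUC3 or T24 tumors of 4–5 mm injected with PS at 0.47 µmol/kg in Tween80 or Pluronic F-127. Tumor, liver and skin fluorescence followed by IVIS optical imaging (ex 675 nm, em 720) at several time points including 24 h.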

[12] = Drug uptake in human UM-UC-3 cells xenografted in SCID mouse at 0.47 umol/kg formulated with 1% tween 80 solution and measured at 24 hrs post injection by IVIS analysis; assay type: ADME, cell-based, UMUC3; conditions: in vivo; how it was run: as §1
[13] = Drug uptake in human T24 cells xenografted in SCID mouse at 0.47 umol/kg formulated with 2% pluronic F-127 solution and measured at 24 hrs post injection by IVIS analysis; assay type: ADME, cell-based, T-24; conditions: in vivo; how it was run: as §1
[14] = Drug uptake in human T24 cells xenografted in SCID mouse at 0.47 umol/kg formulated with 1% tween 80 solution and measured at 24 hrs post injection by IVIS analysis; assay type: ADME, cell-based, T-24; conditions: in vivo; how it was run: as §1
UMUC3 [15] = assay: Anti-tumor activity against human UM-UC-3 cells xenografted in SCID mouse assessed as tumor necrosis at 0.47 umol/kg, iv in presence of 135 J/cm2 light irradiation at 24 hrs post injection and measured at 72 hrs post light exposure; assay type: functional, organism-based
[16] = Induction of singlet oxygen generation in oxygen-free toluene solution at 670 nm assessed as decay rate constant of triplet excited state by femtosecond transient absorption spectroscopy; assay type: functional
[17] = Induction of singlet oxygen generation in toluene solution in presence of oxygen at 670 nm assessed as decay rate constant of triplet excited state by femtosecond transient absorption spectroscopy; assay type: functional
[18] = Induction of singlet oxygen generation in Ar-saturated toluene solution at 670 nm assessed as decay rate constant of triplet excited state by femtosecond transient absorption spectroscopy; assay type: functional
[19] = Induction of singlet oxygen generation in oxygen-saturated toluene solution at 670 nm assessed as decay rate constant of triplet excited state by femtosecond transient absorption spectroscopy; assay type: functional
[20] = Induction of singlet oxygen generation assessed as energy transfer from the triplet chlorins to oxygen by femtosecond transient absorption spectroscopy; assay type: functional

Row | SMILES | Activity (UMUC3 [1]) | Activity (UMUC3 [2]) | Activity (T-24 [3]) | Activity (T-24 [4]) | Activity (T-24 [5]) | Activity (UMUC3 [6]) | Activity (UMUC3 [7]) | Drug uptake [8] | Activity (UMUC3 [9]) [%] | K [10] | Drug uptake [11] | Drug uptake [12] | Drug uptake [13] | Drug uptake [14] | Activity (UMUC3 [15]) | K [16] [×10⁴ /s] | K [17] [×10⁶ /s] | K [18] [×10⁴ /s] | K [19] [×10⁵ /s] | K [20] [×10⁹ /M/s]
1 | CCC1=C(C)c2cc3[nH]c(cc4nc(c5c6[nH]c(cc1n2)c(C)c6C(=O)C5)[C@@H](CCC(=O)OC)[C@@H]4C)c(C)c3C(C)OCc1cccc(I)c1 (some centres not stated) | Active | Active | inactive | Active | Active | Active | Active | Active | 20 | 1 ×10⁹ /s |  |  |  |  |  |  |  |  |  | 
2 | CCC1=C(C)c2cc3[nH]c(cc4nc(c5c6[nH]c(cc1n2)c(C)c6C(=O)C5)[C@@H](CCC(=O)NCc1cccc(I)c1)[C@@H]4C)c(C)c3C(C)OCc1cccc(C#Cc2cccc(Nc3ncnc4cc(OCCOC)c(OCCOC)cc34)c2)c1 (some centres not stated) |  |  |  |  |  |  |  | Not Active |  | 1.2 ×10¹⁰ /s | Active | Active | Active | Active | inactive | 4.27 | 0.634 | 4.27 | 6.34 | 3.17
